# Assay results published in ChEMBL document CHEMBL1123507, “Antipicornavirus activity of substituted phenoxybenzenes and phenoxypyridines” (J Med Chem, 1986).
# Legend:
# [1] = system: Enterovirus; test: Antiviral activity against rhinovirus RV-55; format: functional
# In short: (§1)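 HeLa monolayers were seeded at (1.0-1.3) × 10^5 cells/well, grown 24 h at 36 °C in 5% CO2 to 60–75% cover, then refed with maintenance medium (1-2% heat-inactivated FCS) containing two-fold serial compound dilutions made from a 200 μg/mL stock in Me2SO/medium, with final Me2SO ≤0.1%. Cells were challenged with 10-100 TCID50 virus, and CPE was read microscopically at 48 and 72 h. MIC50 was the lowest concentration giving ≥50% CPE reduction versus virus control. Cytotoxicity was the lowest concentration causing cell death, a growth change or a morphology change in uninfected cultures.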
# [2] = system: Coxsackievirus; test: Ratio of the MIC50 of 6-(4-Nitro-phenoxy)-nicotinonitrile compared to compound obtained in the same test for coxsackie A21; format: functional
# In short: (§2)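 Relative activity was calculated as the MIC50 of the positive control 5-cyano-2-(4-nitrophenoxy)pyridine divided by the MIC50 of the test compound. Both were measured in parallel in the same HeLa CPE test (48/72 h microscopic reading) against RV-1A, RV-2 or coxsackievirus A21.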
# [3] = system: Enterovirus; test: Antiviral activity against rhinovirus RV-9; format: functional; in short: as §1
# [4] = system: Enterovirus; test: Antiviral activity against rhinovirus RV-68; format: functional; in short: as §1
# [5] = system: Enterovirus; test: Antiviral activity against rhinovirus RV-29; format: functional; in short: as §1
# [6] = system: Enterovirus; test: Antiviral activity against rhinovirus RV-Hanks; format: functional; in short: as §1
# [7] = system: Mengo virus; test: Antiviral activity against mengo; format: functional; settings: Cardiovirus A; in short: as §1
# [8] = system: HeLa; test: Cytotoxicity concentration in HeLa cells; format: cell-based; settings: human; in short: as §1
# [9] = system: Enterovirus; test: Antiviral activity against rhinovirus RV-10; format: functional; in short: as §1
# [10] = system: Enterovirus; test: Antiviral activity against rhinovirus RV-5; format: functional; in short: as §1
# [11] = system: Enterovirus; test: Antiviral activity against rhinovirus RV-4; format: functional; in short: as §1
# [12] = system: Enterovirus; test: Compound was evaluated for inhibition of rhinovirus RV-Hanks at a dose of 50 ug/mL by < 50%; format: functional
# [13] = system: Enterovirus; test: Antiviral activity against rhinovirus RV-49; format: functional; in short: as §1
# [14] = system: Enterovirus; test: Antiviral activity against rhinovirus RV-39; format: functional; in short: as §1
# [15] = system: Enterovirus; test: Antiviral activity against rhinovirus RV-1B; format: functional; in short: as §1
# [16] = system: Enterovirus; test: Antiviral activity against rhinovirus RV-32; format: functional; in short: as §1
# [17] = system: Enterovirus; test: Ratio of the MIC50 of 6-(4-Nitro-phenoxy)-nicotinonitrile compared to compound obtained in the same test for Rhinovirus (RV)-1A; format: functional; in short: as §2
# [18] = system: Enterovirus; test: Ratio of the MIC50 of 6-(4-Nitro-phenoxy)-nicotinonitrile compared to compound obtained in the same test for Rhinovirus (RV)-2; format: functional; in short: as §2
# [19] = system: Coxsackievirus; test: Lowest concentration to reduce viral effect by 50% or more against coxsackie virus A21; format: functional; in short: as §1
# [20] = system: Enterovirus; test: Antiviral activity against rhinovirus RV-21; format: functional
# In short: (§3)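 HeLa monolayers (1.0-1.3×10^5 cells/well, grown 24 h at 36 °C to 60-75% cover) refed with maintenance E-MEM (1-2% heat-inactivated FCS) holding two-fold serial dilutions from a 200 μg/mL DMSO stock (final DMSO ≤0.1%). Challenged with 10-100 TCID50 virus, 36 °C, 5% CO2. CPE read microscopically at 48 and 72 h. MIC50 is the lowest concentration cutting CPE ≥50% vs virus control.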
# [21] = system: Echovirus; test: Antiviral activity against Echo 12; format: functional; in short: as §1
# [22] = system: Enterovirus; test: Antiviral activity against rhinovirus RV-14; format: functional; in short: as §1
# [23] = system: Enterovirus C; test: Antiviral activity against Poliovirus type 2; format: functional; in short: as §3
# [24] = system: Enterovirus; test: Antiviral activity against rhinovirus RV-33; format: functional; in short: as §1
# [25] = system: Enterovirus; test: Antiviral activity against rhinovirus RV-44; format: functional; in short: as §1
# [26] = system: Enterovirus; test: Compound was evaluated for inhibition of rhinovirus RV-Hanks 75%; format: functional
# [27] = system: Enterovirus; test: Antiviral activity against rhinovirus RV-74; format: functional; in short: as §1
# [28] = system: Enterovirus; test: Lowest concentration to reduce viral effect by 50% or more against Rhinovirus (RV)-1A; format: functional; in short: as §1
# [29] = system: Coxsackievirus; test: Antiviral activity against coxsackie B4; format: functional; in short: as §1
# [30] = system: Enterovirus; test: Antiviral activity against rhinovirus RV-13; format: functional; in short: as §1
# [31] = system: Enterovirus; test: Antiviral activity against rhinovirus RV-64; format: functional; in short: as §1
# [32] = system: Enterovirus; test: Antiviral activity against rhinovirus RV-8; format: functional; in short: as §1
# [33] = system: Coxsackievirus; test: Antiviral activity against rhinovirus Coxsackie B3; format: functional; in short: as §1
# [34] = system: Enterovirus; test: Lowest concentration to reduce viral effect by 50% or more against Rhinovirus (RV)-2; format: functional; in short: as §1
# [35] = system: Enterovirus; test: Antiviral activity against rhinovirus Polio 2; format: functional; in short: as §3
smiles,measurement,setting,value
CS(=O)(=O)c1ccc(Oc2ccc(Cl)c(Cl)c2)nc1,MIC,[1],< 2 µM
same,Relative activity,[2],0.65
same,MIC,[3],31 µM
same,MIC,[4],> 31 µM
same,MIC,[5],4.1 µM
same,MIC,[6],31 µM
same,MIC,[7],> 16 µM
same,Toxicity,[8],157 µM
same,MIC,[9],< 4.1 µM
same,MIC,[10],> 39 µM
same,MIC,[11],79 µM
same,inhibition at 50 µg/mL,[12],25%
same,MIC,[13],< 2 µM
same,MIC,[14],20 µM
same,MIC,[15],< 0.94 µM
same,MIC,[16],4.1 µM
same,Relative activity,[17],10.4
same,Relative activity,[18],10.4
same,MIC50,[19],20 µM
same,MIC,[20],31 µM
same,MIC,[21],< 4.1 µM
same,MIC,[22],> 31 µM
same,MIC,[23],> 39 µM
same,MIC,[24],2 µM
same,MIC,[25],16 µM
same,Inhibition,[26],65%
same,MIC,[27],7.9 µM
same,MIC50,[28],1 µM
same,MIC,[29],39 µM
same,MIC,[30],> 16 µM
same,MIC,[31],0.94 µM
same,MIC,[32],> 39 µM
same,MIC,[33],> 7.9 µM
same,MIC50,[34],2 µM
N#Cc1cc([N+](=O)[O-])ccc1Oc1ccc(Cl)c(Cl)c1,MIC,[1],0.81 µM
same,Relative activity,[2],99.6
same,MIC,[3],0.42 µM
same,MIC,[4],< 1.9 µM
same,MIC,[5],0.81 µM
same,MIC,[6],0.42 µM
same,MIC,[7],> 1.6 µM
same,Toxicity,[8],> 324 µM
same,MIC,[9],< 1 µM
same,MIC,[10],2 µM
same,MIC,[11],0.97 µM
same,inhibition at 50 µg/mL,[12],0%
same,MIC,[13],0.81 µM
same,MIC,[14],0.42 µM
same,MIC,[15],0.81 µM
same,MIC,[16],0.97 µM
same,Relative activity,[17],319
same,Relative activity,[18],99.6
same,MIC50,[19],0.52 µM
same,MIC,[20],1.9 µM
same,MIC,[21],0.97 µM
same,MIC,[22],3.2 µM
same,MIC,[24],0.81 µM
same,MIC,[25],0.81 µM
same,Inhibition,[26],100%
same,MIC,[27],< 0.97 µM
same,MIC,[35],1.9 µM
same,MIC50,[28],0.26 µM
same,MIC,[29],4.9 µM
same,MIC,[30],0.81 µM
same,MIC,[31],0.52 µM
same,MIC,[32],0.52 µM
same,MIC,[33],4.9 µM
same,MIC50,[34],0.26 µM
